According to ChEMBL document CHEMBL1152544, “Inhibitory effect of beta-diketones and their metal complexes on TNF-alpha induced expression of ICAM-1 on human endothelial cells” (Bioorg Med Chem, 2009):
In brackets after ≈: the same amount, converted by molar mass.

Experiments:
[1] = test system: HUVEC; assay: Antiinflammatory activity in HUVEC assessed as inhibition of TNF-alpha-induced cell surface ICAM1 expression at 60 ug/ml preincubated before TNFalpha challenge measured after 16 hrs by ELISA; type: functional; conditions: Homo sapiens
Summary of the method: (§1)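 Primary umbilical-cord HUVEC in M-199 with 15% FCS were grown confluent on gelatinized plates. They were pretreated with compound in DMSO, then given TNF-α for 16 h. Cells were fixed in 1% glutaraldehyde (30 min, 4 °C) and blocked in 3% defatted milk (3 h, 37 °C). Detection used anti-ICAM-1 mAb overnight at 4 °C, then peroxidase secondary (3 h, 37 °C). Substrate was o-phenylenediamine in citrate pH 4.5, stopped with 2 N H2SO4, read at A490.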

[2] = Cytotoxicity against HUVEC assessed as cell viability at 60 ug/mL after 24 hrs by MTT assay; type: cell-based; conditions: human, HUVEC cells; read-out: Activity
Summary of the method: (§2)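 Primary HUVEC were exposed for 24 h to compound or vehicle (DMSO alone, 0.25%). Medium was replaced with MTT for the final 4 h. Formazan was then dissolved in DMSO and read at 570 nm. Viability was also checked by trypan blue exclusion.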

[3] = test system: HUVEC; assay: Cytotoxicity against HUVEC assessed as cell viability at 6.25 to 200 ug/mL after 24 hrs by MTT assay; type: cell-based; conditions: human; summary of the method: as §2
[4] = test system: HUVEC; assay: Antiinflammatory activity in HUVEC assessed as inhibition of TNF-alpha-induced cell surface ICAM1 expression preincubated before TNFalpha challenge measured after 16 hrs by ELISA; type: functional, cell-based; conditions: Homo sapiens; summary of the method: as §1
[5] = test system: HUVEC; assay: Cytotoxicity against HUVEC after 24 hrs by MTT assay; type: cell-based; conditions: human
Summary of the method: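 Primary endothelial cells isolated from human umbilical cord, grown in M-199 with 15% fetal calf serum, L-glutamine, penicillin, streptomycin, amphotericin and endothelial-cell growth factor, and used after three passages. Cells exposed to vehicle (DMSO 0.25%) or a range of compound concentrations for 24 h. MTT added for the last 4 h, formazan dissolved in DMSO, absorbance read at 570 nm. Trypan blue exclusion also done.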

[6] = test system: HUVEC; assay: Antiinflammatory activity in HUVEC assessed as inhibition of TNF-alpha-induced cell surface ICAM1 expression at 271.4 uM/ml preincubated before TNFalpha challenge measured after 16 hrs by ELISA; type: functional; conditions: Homo sapiens; summary of the method: as §1
[7] = test system: HUVEC; assay: Antiinflammatory activity in HUVEC assessed as inhibition of TNF-alpha-induced cell surface ICAM1 expression at 50 uM/ml preincubated before TNFalpha challenge measured after 16 hrs by ELISA; type: functional; conditions: Homo sapiens

Row | Compound | inhibition at 60 µg/mL [1] [%] | viability at 24 h, 60 ug/mL [2] [%] | Activity [3] | IC50 [4] [µg/mL] | MTD [5] [uM/ml] | inhibition at 271.4 µM [6] [%] | inhibition at 50 µM [7] [%]
1 | CC1=NN(c2ccccc2)C(=O)C1C(=O)c1ccccc1 (stereo not drawn) | 75 | 95.8 | Non-toxic | 36.3 (≈ 130 µM) | 271.4 | 62 | 
2 | CC(=O)C1C(=O)N(c2ccccc2)N=C1c1ccccc1 (stereo not drawn) | 20 | 97.9 |  |  |  |  | 
3 | Cc1[nH]n(-c2ccccc2)c(=O)c1C(=O)CC(C)(C)C | 35 | 97.1 |  |  |  |  | 
4 | CC1=NN(c2ccccc2)C(=O)C1C(=O)C(C)(C)C (stereo not drawn) | 60 | 96.1 |  |  |  |  | 
5 | CC1=NN(c2ccccc2)C(=O)C1C(=O)c1ccco1 (stereo not drawn) | 55 | 96.2 |  |  |  |  | 
6 | CC1=NN(c2ccccc2)C(=O)C1C(=O)CCC1CCCC1 (stereo not drawn) | 35 | 98.6 |  |  |  |  | 
7 | COc1cc(/C=C/C(=O)CC(=O)/C=C/c2ccc(O)c(OC)c2)ccc1O [CURCUMIN] |  |  |  |  | 50 |  | 90
